The record followed here is ChEMBL document CHEMBL1139846, “New fluorescent 2-phenylindolglyoxylamide derivatives as probes targeting the peripheral-type benzodiazepine receptor: design, synthesis, and biological evaluation” (J Med Chem, 2007).

Active and inactive are the calls of the source. No cut-off for these calls is given here.

Experiment [1] concerns GABA-A receptor / central benzodiazepine receptor (Rattus norvegicus). The experiment can be described thus: Displacement of [3H]flumazenil from central benzodiazepine receptor in rat cerebral cortex membranes at 10 uM. The conditions noted are these: Membrane. For orientation: Loss of bound radioactivity is the signal in a displacement assay; it reports binding, not function.

For another experiment, the target named is Translocator protein (Rattus norvegicus, UniProt P16257). The experiment is described as follows: Displacement of [3H]PK 11195 from peripheral-type benzodiazepine receptor in rat kidney mitochondrial membranes. The format is cell membranes, Membrane.
Sequence of Translocator protein (P16257 whole entry, looked up): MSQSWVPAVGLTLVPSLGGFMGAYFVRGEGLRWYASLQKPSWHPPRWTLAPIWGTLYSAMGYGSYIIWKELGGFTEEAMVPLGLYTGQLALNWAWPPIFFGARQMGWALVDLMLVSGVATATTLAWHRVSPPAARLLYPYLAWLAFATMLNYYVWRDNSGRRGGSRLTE
In experiment [2] the target is Translocator protein (Rattus norvegicus) (UniProt P16257). The experiment can be described thus: Displacement of 2-(2-(4-fluorophenyl)-1H-indol -3-yl)-N-(6-(7-nitrobenzo[c][1, 2,5]oxadiazol-4-ylamino)hexyl )-2-oxoacetamide from peripheral type benzodiazepine receptor in rat C6 glioma cells at 10 uM. The format is cell-based. The procedure, abridged:
(§1)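 Subconfluent rat C6 glioma cells in DMEM preincubated 30 min with PK 11195 or Ip (10 µM to 100 µM range), then stained with fluorescent PBR ligand at final 10 µM in culture medium, 30 min, 37 °C, 5% CO2. PBS wash, 4% paraformaldehyde fixation, fluorescence microscopy; displacement of cytoplasmic (mitochondrial) staining judged visually.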

The target is the same in experiment [3]. The experiment is described as follows: Displacement of 2-(2-(4-fluorophenyl)-1H-indol -3-yl)-N-(6-(7-nitrobenzo[c][1, 2,5]oxadiazol-4-ylamino)hexyl )-2-oxoacetamide from peripheral type benzodiazepine receptor in rat C6 glioma cells at 50 uM. The experiment is classed as cell-based. The essentials: as §1

Sequence of Translocator protein (Rattus norvegicus) (P16257 whole entry, looked up): as above

With `O=C(NCCCCCCNc1ccc([N+](=O)[O-])c2nonc12)C(=O)c1c(-c2ccccc2)[nH]c2ccccc12`, the inhibition in experiment [1] is under 10%.
At Translocator protein, `O=C(NCCNc1ccc([N+](=O)[O-])c2[n-][o+]nc12)C(=O)c1c(-c2ccc(F)cc2)[nH]c2ccccc12` showed a Ki of 835 nM.
Consider `O=C(NCCCCNc1ccc([N+](=O)[O-])c2nonc12)C(=O)c1c(-c2ccc(F)cc2)[nH]c2ccccc12`, for which the inhibition constant (Ki) at Translocator protein is 23 nM. This compound also displayed an inhibition in experiment [1] of under 10%.
On Translocator protein, `O=C(NCCCCCCNc1ccc([N+](=O)[O-])c2nonc12)C(=O)c1c(-c2ccc(F)cc2)[nH]c2ccccc12` came in with a Ki of 12 nM. The inhibition in experiment [1] is under 10%.
In the case of `O=C(NCCNc1ccc([N+](=O)[O-])c2nonc12)C(=O)c1c(-c2ccc(F)cc2)[nH]c2ccccc12`, the inhibition in experiment [1] is under 10%.
Consider `CCC(C)N(C)C(=O)c1cc2ccccc2c(-c2ccccc2Cl)n1` (stereo unspecified), for which the result in experiment [2] was Active.
In the case of `CCCCCCN(CCCCCC)C(=O)C(=O)c1c(-c2ccc(F)cc2)[nH]c2ccccc12`, the outcome in experiment [3] and in experiment [2] was Active.
As for `O=C(NCCCCCCNc1ccc([N+](=O)[O-])c2[n-][o+]nc12)C(=O)c1c(-c2ccccc2)[nH]c2ccccc12`, the inhibition constant Ki at Translocator protein was 17 nM. This lies in the double-digit nanomolar range.
Still for that read-out and setting: the same measure for `CCCN(CCC)C(=O)Cc1c(-c2ccc(Cl)cc2)nc2ccc(Cl)cn12` [ALPIDEM]: 0.5 nM.
Take `O=C(NCCNc1ccc([N+](=O)[O-])c2nonc12)C(=O)c1c(-c2ccccc2)[nH]c2ccccc12`: the Ki at Translocator protein is 994 nM. In experiment [1], the inhibition was under 10%.
The like results for `O=C(NCCCCNc1ccc([N+](=O)[O-])c2nonc12)C(=O)c1c(-c2ccccc2)[nH]c2ccccc12` were, in that order, 42 nM and under 10%.

A word on the inhibition: it is how much of the control response was suppressed. Low readings indicate a weak effect, high ones a strong effect. By Ki is commonly meant the equilibrium dissociation constant of an inhibitor or competing ligand from its target. A lower Ki goes with higher affinity.
